Experimental data published in ChEMBL document CHEMBL1129404, “6-phenyl-1,4-dihydropyridine derivatives as potent and selective A3 adenosine receptor antagonists” (J Med Chem, 1996).

Target: T1, Adenosine receptor A1 (Rattus norvegicus) (UniProt P25099)
T1 sequence (whole entry): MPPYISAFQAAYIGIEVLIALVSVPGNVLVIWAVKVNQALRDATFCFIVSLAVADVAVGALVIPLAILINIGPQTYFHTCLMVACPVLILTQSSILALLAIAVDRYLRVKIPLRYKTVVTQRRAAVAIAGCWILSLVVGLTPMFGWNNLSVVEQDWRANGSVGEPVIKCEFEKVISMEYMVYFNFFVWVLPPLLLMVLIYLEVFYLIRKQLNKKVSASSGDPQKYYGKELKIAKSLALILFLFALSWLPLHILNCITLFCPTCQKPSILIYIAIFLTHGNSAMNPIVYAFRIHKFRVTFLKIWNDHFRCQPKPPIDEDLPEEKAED
Experiment: Binding affinity for Adenosine A1 receptor in rat cerebral cortex membrane with [3H]-(R)-PIA.
Type: cell membranes
Conditions: not given
Procedure, shortened: (§1)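 Rat cerebral cortex membranes prepared with adenosine deaminase (3 units/mL), preincubated 30 min at 30 °C, with deaminase also present during incubation with [3H]-(R)-PIA. Competitor used at five or more concentrations spanning 3 orders of magnitude.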

With `CCOC(=O)C1=C(c2ccccc2)N=C(C)/C(=C(/O)OCc2ccccc2)C1C#Cc1ccccc1` (stereo not given) as the compound, how does the Inhibition (at concentration M) read?
Its Inhibition (at concentration M) is 24%.

With `CCO/C(O)=C1\C(C)=NC(c2ccccc2)=C(C(=O)OCc2ccccc2)C1/C=C/c1ccccc1` (stereo not given) as the compound, how does the Inhibition (at concentration M) read?
The Inhibition (at concentration M) was 35%.

Test system: not listed separately
Experiment: Relative binding affinities for rat adenosine A1 and human adenosine A3 receptors; Selectivity ratio
Conditions: not given
Procedure, shortened: (§2)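 Ratio of Ki values: rat A1 ([3H]-(R)-PIA, rat cortical membranes) over human A3 ([125I]AB-MECA, HEK-293 membranes), each Ki derived by Cheng-Prusoff from competition curves.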

For `CCOC(=O)C1=C(C)NC(C)=C(C(=O)OC)C1/C=C/c1ccccc1` (stereo not given), which Ratio is on record?
Its Ratio is 24.

Which Ratio does the source give for `CCOC(=O)c1c(C)nc(-c2ccccc2)c(C(=O)OCc2ccccc2)c1C#Cc1ccccc1` here?
Its Ratio is 4.2.

Target: T1, Adenosine receptor A1 (Rattus norvegicus)
Experiment: Binding affinity for Adenosine A1 receptor in rat cerebral cortex membrane with [3H](R)-PIA.
Type: cell membranes
Conditions: concentration not given here
Procedure, shortened: as §1

Which inhibition does the source give for `CCO/C(O)=C1\C(C)=NC(c2ccccc2)=C(C(=O)OCc2ccccc2)C1/C=C/c1ccc([N+](=O)[O-])cc1` (stereo not given) here?
The inhibition was 33%.

For `CCOC(=O)C1=C(c2ccccc2)N=C(C)/C(=C(/O)OCc2ccccc2)C1/C=C/c1ccc([N+](=O)[O-])cc1` (stereo not given), which inhibition is on record?
The inhibition was < 10%.

Target: Adenosine receptor A2a (Rattus norvegicus, UniProt P30543)
Sequence (P30543 whole entry): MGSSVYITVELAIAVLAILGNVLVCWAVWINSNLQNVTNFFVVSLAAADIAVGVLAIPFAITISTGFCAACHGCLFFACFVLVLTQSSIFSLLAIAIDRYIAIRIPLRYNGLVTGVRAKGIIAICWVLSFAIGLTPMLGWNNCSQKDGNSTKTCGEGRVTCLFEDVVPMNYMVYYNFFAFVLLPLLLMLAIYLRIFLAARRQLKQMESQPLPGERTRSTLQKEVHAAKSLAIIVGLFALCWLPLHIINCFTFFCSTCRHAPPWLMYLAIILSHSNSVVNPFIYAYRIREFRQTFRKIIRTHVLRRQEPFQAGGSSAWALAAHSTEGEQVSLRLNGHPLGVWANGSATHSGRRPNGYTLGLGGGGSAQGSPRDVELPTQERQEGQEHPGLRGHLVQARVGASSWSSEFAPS
Experiment: Displacement of [3H]-CGS- 21680 from Adenosine A2A receptor of rat striatal membrane
Conditions: not given

Which Ki does the source give for `CCOC(=O)c1c(C)nc(-c2ccccc2)c(C(=O)OCC)c1/C=C/c1ccccc1` here?
Its Ki is 2.4 µM.

Which Ki does the source give for `CCO/C(O)=C1\C(C)=NC(C)=C(C(=O)OC)C1CC` (stereo not given) here?
The Ki was 7.89 µM.

For `CCO/C(O)=C1\C(C)=NC(c2ccccc2)=C(C(=O)OCc2ccccc2)C1C` (stereo not given), which Ki is on record?
Its Ki is 3.15 µM.

Which Ki does the source give for `CCOC(=O)C1=C(c2ccccc2)N=C(C)/C(=C(/O)OCC)C1CC` (stereo not given) here?
Its Ki is 14.5 µM.

With `CCOC(=O)C1=C(C)N=C(C)/C(=C(/O)OCC)C1/C=C/c1ccccc1` (stereo not given) as the compound, how does the Ki read?
The Ki was 9.23 µM.

Test system: not listed separately
Experiment: Relative affinities for rat adenosine A1 and human adenosine A3 receptors
Conditions: not given
Procedure, shortened: as §2

For `CCOC(=O)c1c(C)nc(-c2ccccc2)c(C(=O)OCC)c1C`, which Selectivity ratio is on record?
Its Selectivity ratio is 1.7.

Target: Adenosine receptor A2a (Rattus norvegicus) (UniProt P30543)
Sequence (P30543 whole entry): as above
Experiment: Inhibition of [3H]-CGS- 21680 binding to Adenosine A2A receptor of rat striatal membrane
Parameters: concentration or dose not given beside the values
Conditions: concentration not given here

With `CCOC(=O)C1=C(c2ccccc2)N=C(C)/C(=C(/O)OCC)C1/C=C/c1ccc([N+](=O)[O-])cc1` (stereo not given) as the compound, how does the inhibition read?
The inhibition was 33%.

With `CCO/C(O)=C1\C(C)=NC(c2ccccc2)=C(C(=O)OCc2ccccc2)C1/C=C/c1ccc([N+](=O)[O-])cc1` (stereo not given) as the compound, how does the inhibition read?
Its inhibition is < 10%.

For `CCOC(=O)C1=C(C)NC(C)=C(C(=O)OCc2ccccc2)C1/C=C/c1ccccc1` (stereo not given), which inhibition is on record?
The inhibition was 14%.

Which inhibition does the source give for `CCOC(=O)C1=C(c2ccccc2)N=C(C)/C(=C(/O)OCC)C1/C=C/c1ccccc1[N+](=O)[O-]` (stereo not given) here?
Its inhibition is < 10%.

Which inhibition does the source give for `CCOC(=O)C1=C(c2ccc(OC)cc2)N=C(C)/C(=C(/O)OCC)C1/C=C/c1ccccc1` (stereo not given) here?
The inhibition was < 10%.

With `CCOC(=O)C1=C(c2ccoc2)N=C(C)/C(=C(/O)OCC)C1/C=C/c1ccccc1` (stereo not given) as the compound, how does the inhibition read?
The inhibition was 35%.

With `CCOC(=O)c1c(C)nc(-c2ccccc2)c(C(=O)OCc2ccccc2)c1C#Cc1ccccc1` as the compound, how does the inhibition read?
Its inhibition is 43%.

For `CCOC(=O)C1=C(c2ccsc2)N=C(C)/C(=C(/O)OCC)C1/C=C/c1ccccc1` (stereo not given), which inhibition is on record?
The inhibition was < 10%.

With `CCOC(=O)C1=C(c2ccccc2)N=C(C)/C(=C(/O)OCc2ccccc2)C1/C=C/c1ccc([N+](=O)[O-])cc1` (stereo not given) as the compound, how does the inhibition read?
The inhibition was < 10%.

With `CCOC(=O)C1=C(c2ccc(Cl)cc2)N=C(C)/C(=C(/O)OCC)C1/C=C/c1ccccc1` (stereo not given) as the compound, how does the inhibition read?
The inhibition was 12%.

For `CCOC(=O)C1=C(c2ccccc2)N=C(C)/C(=C(/O)OCC)C1/C=C/c1ccccc1OC` (stereo not given), which inhibition is on record?
The inhibition was 17%.

Target: T1, Adenosine receptor A1 (Rattus norvegicus)
Experiment: Binding affinity for Adenosine A1 receptor of rat cerebral cortex membrane with [3H](R)-PIA.
Type: tissue-based
Conditions: not given
Procedure, shortened: as §1

Which Inhibition (at concentration M) does the source give for `CCOC(=O)C1=C(c2ccccc2)N=C(C)/C(=C(/O)OCc2ccccc2)C1/C=C/c1ccccc1` (stereo not given) here?
Its Inhibition (at concentration M) is < 10%.

Target: Adenosine receptor A2a (Rattus norvegicus) (UniProt P30543)
Experiment: Binding affinity for Adenosine A2A receptor in rat striatal membrane with [3H]-CGS- 21680
Type: cell membranes
Parameters: concentration or dose not given beside the values
Conditions: Striatum

With `CCO/C(O)=C1\C(C)=NC(c2ccccc2)=C(C(=O)OCc2ccccc2)C1C#Cc1ccccc1` (stereo not given) as the compound, how does the Inhibition (at concentration M) read?
The Inhibition (at concentration M) was < 10%.

For `CCOC(=O)C1=C(c2ccc(C)cc2)N=C(C)/C(=C(/O)OCC)C1/C=C/c1ccccc1` (stereo not given), which Inhibition (at concentration M) is on record?
Its Inhibition (at concentration M) is 37%.

Which Inhibition (at concentration M) does the source give for `CCOC(=O)C1=C(c2ccccc2)N=C(C)/C(=C(/O)OCc2ccccc2)C1C#Cc1ccccc1` (stereo not given) here?
The Inhibition (at concentration M) was < 10%.

With `CCOC(=O)C1=C(c2ccccc2)N=C(C)/C(=C(/O)OCC)C1C#Cc1ccccc1` (stereo not given) as the compound, how does the Inhibition (at concentration M) read?
Its Inhibition (at concentration M) is 26%.

With `CCOC(=O)C1=C(c2ccccc2)N=C(C)/C(=C(/O)OCC)C1C=C(c1ccccc1)c1ccccc1` (stereo not given) as the compound, how does the Inhibition (at concentration M) read?
The Inhibition (at concentration M) was 12%.

Which Inhibition (at concentration M) does the source give for `CCO/C(O)=C1\C(C)=NC(c2ccccc2)=C(C(=O)OCc2ccccc2)C1/C=C/c1ccccc1` (stereo not given) here?
Its Inhibition (at concentration M) is 15%.
